Test results reported in ChEMBL document CHEMBL1268869, “Structural optimization and biological evaluation of substituted bisphenol A derivatives as beta-amyloid peptide aggregation inhibitors” (J Med Chem, 2010).
Activity calls are given as the source filed them. The calls are words filed in the database; no cut-off is given here.

Legend:
[1] = Inhibition of amyloid beta (1-42) aggregation by thioflavin T fluorescence method
Method in brief: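 Compound (2 μL of 0.1–10.0 mM) was mixed with 4 μL of 50 μM Aβ1-42 in PBS pH 7.4 containing 11% ethanol, 2 h at room temperature. Then 40 μM ThT in PBS/10% ethanol was added. Fluorescence was read with excitation 430 nm and emission 488 nm.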

[2] = Inhibition of gamma-secretase by fluorogenic substrate assay
Method in brief: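 Membrane protein (10 μg/well) was incubated with 6 μM fluorogenic substrate and compound in reaction buffer, 100 μL final, at 37 C for 5 h. Fluorescence was read at excitation 355 nm and emission 440 nm. L685,458 was the reference inhibitor. Dose-response curves were fitted by nonlinear regression.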

[3] = test system: PC-12; assay: Neuroprotective activity against rat PC12 cells assessed as reversal of amyloid beta (1 to 42)-induced neuronal damage in at 1 uM after 48 hrs by MTT assay; assay type: functional
Method in brief: (§1)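 Differentiated PC-12 cells (10 000/well) received compound diluted in Aβ1-42 solution (5% DMSO water stock), giving final 10 μM Aβ1-42 with 0–3 μM compound (0.01–3 μM; dose curve 0.003–3 μM), for 48 h. MTT absorbance at 570 nm was normalized to full-kill and media controls. 3 independent experiments × 3 replicates.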

[4] = Inhibition of amyloid beta (1 to 42) fibrillation after 27 days by AFM assay; conditions: in the assay text read “after 17 days” for “after 27 days”
Method in brief: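 For fibril formation, 200 μM Aβ1-42 in water/DMSO was kept 17 days at 37 C. These fibrils were then incubated with compound (10 mM stock) or DMSO for 27 days at 37 C. Samples were diluted 5-fold in water, dried on mica and imaged by tapping-mode AFM.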

[5] = Inhibition of amyloid beta (1 to 42) fibrillation after 5 days at -80 degC by PICUP assay
Method in brief: (§2)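 Aβ1-42 was HFIP-treated, sonicated 30 min, dried under nitrogen and redissolved in water. Photo-crosslinking used Ru(bpy)3Cl2 and APS (Aβ/Ru/APS 1/4/80) under a 150 W xenon lamp for 3 s, then quench, 95 C for 5 min and 15% tricine SDS-PAGE. Monomer/(dimer+tetramer) band pixels were compared.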

[6] = Inhibition of amyloid beta (12-28) fibrillation assessed as decrease in alpha-helix component at 3:1 compound to protein ratio by CD spectroscopy assay; conditions: concentration not given here
[7] = Inhibition of amyloid beta (1 to 42) fibrillation after 5 days at 37 degC by PICUP assay; method in brief: as §2
[8] = Inhibition of amyloid beta (12-28) fibrillation assessed as increase in beta-turn conformational component at 3:1 compound to protein ratio by CD spectroscopy assay; conditions: concentration not given here
Method in brief: (§3)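 HFIP-treated Aβ12-28 was dissolved in 50% TFE/water at 80 μM, with compound at 1:3 protein:compound. CD spectra were taken in a 0.1 cm path cuvette. Secondary-structure content (helix, β-sheet, turn) was obtained by spectral deconvolution.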

[9] = Inhibition of amyloid beta (12-28) fibrillation assessed as increase in beta-sheet conformation at 3:1 compound to protein ratio by CD spectroscopy assay; conditions: concentration not given here; method in brief: as §3
[10] = test system: PC-12; assay: Neuroprotective activity against rat PC12 cells assessed as reversal of amyloid beta (1 to 42)-induced neuronal damage in at 3 uM after 48 hrs by MTT assay; assay type: functional; method in brief: as §1
[11] = test system: PC-12; assay: Cytotoxicity against rat PC12 cells at 1 uM by MTT assay; assay type: cell-based; conditions: pc-12, 1 µM
Method in brief: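 Differentiated PC-12 cells in DMEM with 10% heat-inactivated FBS and 2 mM L-glutamine, 37 C, 5% CO2. Plated at 10 000 cells/well and treated 24 h later with compound diluted in medium (0.1 nM to 100 μM) for 48 h. MTT read at 570 nm. Viability scaled between media and 5 μM staurosporine controls. At least 3 independent experiments × 3 replicates.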

[12] = test system: PC-12; assay: Neuroprotective activity against rat PC12 cells assessed as reversal of amyloid beta (1 to 42)-induced neuronal damage after 48 hrs by MTT assay; assay type: functional, cell-based; method in brief: as §1

Row | Structure (SMILES) | IC50 ([1]; read-out: IC50) [µM] | IC50 [1] | other results
1 | Cc1cc(C(C)(C)c2cc(C)c(OCC(O)CN3CCC4(CC3)OCCO4)c(C)c2)cc(C)c1OCC(O)CN1CCC2(CC1)OCCO2 (stereo not drawn) | 20 | – | –
2 | Cc1cc(C2(c3cc(C)c(OCC(O)CN4CCOCC4)c(C)c3)CCCCC2)cc(C)c1OCC(O)CN1CCOCC1 (stereo not drawn) | – | Not Active | –
3 | Cc1cc(C(C)(C)c2cc(C)c(OCC(O)CN3CCN(Cc4ccccc4)CC3)c(C)c2)cc(C)c1OCC(O)CN1CCN(Cc2ccccc2)CC1 (stereo not drawn) | 6.2 | – | –
4 | CC(C)(c1ccc(OCC(O)CN2CCOCC2)cc1)c1ccc(OCC(O)CN2CCOCC2)cc1 (stereo not drawn) | – | Not Active | –
5 | Cc1cc(C2(c3cc(C)c(OCC(O)CN4CCOCC4)c(C)c3)CCCCCC2)cc(C)c1OCC(O)CN1CCOCC1 (stereo not drawn) | – | Not Active | –
6 | CN1CCN(CC(O)COc2ccc(C(C)(C)c3ccc(OCC(O)CN4CCN(C)CC4)cc3)cc2)CC1 (stereo not drawn) | – | Not Active | –
7 | Cc1cc(C(C)(C)c2cc(C)c(OCC(O)CN3CCN(C(=O)OC(C)(C)C)CC3)c(C)c2)cc(C)c1OCC(O)CN1CCN(C(=O)OC(C)(C)C)CC1 (stereo not drawn) | 0.4 | – | IC50 [2]: 1.82 µM
8 | OC(COc1ccc(C(c2ccc(OCC(O)CN3CCOCC3)cc2)(C(F)(F)F)C(F)(F)F)cc1)CN1CCOCC1 (stereo not drawn) | – | Not Active | –
9 | Cc1cc(C(C)(C)c2cc(C)c(OCC(O)CN3CC(C)CC(C)C3)c(C)c2)cc(C)c1OCC(O)CN1CC(C)CC(C)C1 (stereo not drawn) | 8.9 | – | –
10 | OC(COc1c(Br)cc(C2(c3cc(Br)c(OCC(O)CN4CCOCC4)c(Br)c3)CCCC2)cc1Br)CN1CCOCC1 (stereo not drawn) | – | Not Active | –
11 | OC(COc1c(Br)cc(C(c2cc(Br)c(OCC(O)CN3CCOCC3)c(Br)c2)(C(F)(F)F)C(F)(F)F)cc1Br)CN1CCOCC1 (stereo not drawn) | – | Not Active | –
12 | CC(c1cc(Br)c(OCC(O)CN2CCN(C)CC2)c(Br)c1)c1cc(Br)c(OCC(O)CN2CCN(C)CC2)c(Br)c1 (stereo not drawn) | 25 | – | –
13 | CCCCN(CCCC)CC(O)COc1c(Br)cc(C(C)(C)c2cc(Br)c(OCC(O)CN(CCCC)CCCC)c(Br)c2)cc1Br (stereo not drawn) | 0.27 | – | –
14 | Cc1cc(C)cc(NCC(O)COc2c(C)cc(C(C)(C)c3cc(C)c(OCC(O)CNc4cc(C)cc(C)c4)c(C)c3)cc2C)c1 (stereo not drawn) | – | Not Active | –
15 | Cc1cc(C2(c3cc(C)c(OCC(O)CN4CCOCC4)c(C)c3)CCCC2)cc(C)c1OCC(O)CN1CCOCC1 (stereo not drawn) | – | Not Active | –
16 | Cc1cc(C(C)(C)c2cc(C)c(OCC(O)CN3CCCC3)c(C)c2)cc(C)c1OCC(O)CN1CCCC1 (stereo not drawn) | 11 | – | –
17 | Cc1cc(C(C)(C)c2ccc(OCC(O)CN3CCOCC3)c(C)c2)ccc1OCC(O)CN1CCOCC1 (stereo not drawn) | – | Not Active | –
18 | Cc1cc(C(C)(C)c2cc(C)c(OCC(O)CNc3ccc(C(C)(C)C)cc3)c(C)c2)cc(C)c1OCC(O)CNc1ccc(C(C)(C)C)cc1 (stereo not drawn) | – | Not Active | –

Row | Structure (SMILES) | IC50 ([1]; read-out: IC50) [µM] | IC50 [1] | other results
19 | CN1CCN(CC(O)COc2ccc(C3(c4ccc(OCC(O)CN5CCN(C)CC5)c(Br)c4)CCCCC3)cc2Br)CC1 (stereo not drawn) | 13 | – | –
20 | CC(C)(C)c1ccc(NCC(O)COc2c(Br)cc(C(C)(C)c3cc(Br)c(OCC(O)CNc4ccc(C(C)(C)C)cc4)c(Br)c3)cc2Br)cc1 (stereo not drawn) | – | Not Active | –
21 | Cc1cc(C(C)(C)c2cc(C)c(OCC(O)CN3CCCCC3)c(C)c2)cc(C)c1OCC(O)CN1CCCCC1 (stereo not drawn) | 43 | – | –
22 | Cc1cc(C2(c3cc(C)c(OCC(O)CN4CCN(C)CC4)c(C)c3)CCCCC2)cc(C)c1OCC(O)CN1CCN(C)CC1 (stereo not drawn) | 70 | – | –
23 | Cc1cc(C(C)(C)c2cc(C)c(OCC(O)CN3CCN(C)CC3)c(C)c2)cc(C)c1OCC(O)CN1CCN(C)CC1 (stereo not drawn) | – | Not Active | –
24 | Cc1cc(C2(c3cc(C)c(OCC(O)CN4CCN(C)CC4)c(C)c3)CCCC2)cc(C)c1OCC(O)CN1CCN(C)CC1 (stereo not drawn) | 56 | – | –
25 | CN1CCN(CC(O)COc2ccc(C(c3ccc(OCC(O)CN4CCN(C)CC4)cc3)(C(F)(F)F)C(F)(F)F)cc2)CC1 (stereo not drawn) | 380 | – | –
26 | Cc1cc(C(C)(C)c2cc(C)c(OCC(O)CN3CCOCC3)c(C)c2)cc(C)c1OCC(O)CN1CCOCC1 (stereo not drawn) | – | Not Active | –
27 | CC(C)(c1cc(Br)c(OCC(O)CN2CCC3(CC2)OCCO3)c(Br)c1)c1cc(Br)c(OCC(O)CN2CCC3(CC2)OCCO3)c(Br)c1 (stereo not drawn) | 4.7 | – | –
28 | CC1CC(C)CN(CC(O)COc2c(Br)cc(C(C)(C)c3cc(Br)c(OCC(O)CN4CC(C)CC(C)C4)c(Br)c3)cc2Br)C1 (stereo not drawn) | 4.8 | – | Activity [3]: 96.6%; inhibition [4]: Active; inhibition [5]: Active; inhibition [6]: 40.4%; IC50 [2]: 5.57 µM; inhibition [7]: Active; inhibition [8]: 13.7%; inhibition [9]: 17.4%; Activity [10]: 104.2%; Activity [11]: Non-toxic; Activity [12]: Dose-dependent effect; IC50 ([12]; PC-12, 48 h): 0.8 µM
29 | CC(C)(c1cc(Br)c(OCC(O)CN2CCOCC2)c(Br)c1)c1cc(Br)c(OCC(O)CN2CCOCC2)c(Br)c1 (stereo not drawn) | 26 | – | –
30 | CN1CCN(CC(O)COc2c(Br)cc(C3(c4cc(Br)c(OCC(O)CN5CCN(C)CC5)c(Br)c4)CCCC3)cc2Br)CC1 (stereo not drawn) | 24 | – | –
31 | CC(C)(c1ccc(OCC(O)CN2CCCCC2)cc1)c1ccc(OCC(O)CN2CCCCC2)cc1 (stereo not drawn) | 110 | – | –
32 | Cc1cc(C2(c3cc(C)c(OCC(O)CN4CCN(C)CC4)c(C)c3)CCCCCC2)cc(C)c1OCC(O)CN1CCN(C)CC1 (stereo not drawn) | 32 | – | –
33 | CN1CCN(CC(O)COc2c(Br)cc(C(c3cc(Br)c(OCC(O)CN4CCN(C)CC4)c(Br)c3)(C(F)(F)F)C(F)(F)F)cc2Br)CC1 (stereo not drawn) | 24 | – | –
34 | Cc1cc(C(C)(C)c2cc(C)c(OCC(O)CN3CCCCCC3)c(C)c2)cc(C)c1OCC(O)CN1CCCCCC1 (stereo not drawn) | 6.2 | – | –
35 | CN1CCN(CC(O)COc2c(Br)cc(C(C)(C)c3cc(Br)c(OCC(O)CN4CCN(C)CC4)c(Br)c3)cc2Br)CC1 (stereo not drawn) | 23 | – | –
